Experimental findings from ChEMBL document CHEMBL4145448, “Broad activity of diphenyleneiodonium analogues against Mycobacterium tuberculosis, malaria parasites and bacterial pathogens” (Eur J Med Chem, 2018) are described below.

Data set [1] relates to Pseudomonas aeruginosa. The data set can be described thus: Antibacterial activity against Pseudomonas aeruginosa QLD PSA 1 after 18 hrs by broth microdilution method. The format is functional. The conditions noted are these: QLD PSA 1, 18 h. The method in brief:
(§1)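 Broth microdilution per CLSI in cation-adjusted Mueller-Hinton broth. 100 µL inoculum (~10^6 cfu/mL in CaMHB) mixed with 100 µL CaMHB containing compound, 0 to 128 µM. Incubated 18 h at 37 °C. MIC taken as the lowest concentration with no visible growth. Polymyxin B served as positive control. Isolates were stored at -80 °C in tryptone soy broth with 20% glycerol.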
A general note: Dilution methods test growth across graded concentrations, often in twofold steps.

Data set [2] deals with Pseudomonas aeruginosa. The data set can be described thus: Antibacterial activity against Pseudomonas aeruginosa isolate 18878B klon 1 after 18 hrs by broth microdilution method. The conditions noted are these: isolate 18878B klon 1, 18 h. The format is functional. The procedure, abridged: as §1
The test system of the next data set is Acinetobacter baumannii. Kind of data set: Antibacterial activity against Acinetobacter baumannii isolate 246-01-C after 18 hrs by broth microdilution method. Format: functional. The procedure, abridged: as §1
Data set [3] relates to Klebsiella pneumoniae. The data set can be described thus: Antibacterial activity against Klebsiella pneumoniae ATCC 13883 after 18 hrs by broth microdilution method. Format: functional. Conditions: ATCC 13883, 18 h. The method in brief:
as §1

Data set [4] deals with Klebsiella pneumoniae. The data set can be described thus: Antibacterial activity against Klebsiella pneumoniae isolate 224-11-C after 18 hrs by broth microdilution method. Format: functional. The procedure, abridged:
as §1

The subject of the next data set is Enterococcus faecium. The data set can be described thus: Antibacterial activity against vancomycin-resistant Enterococcus faecium ATCC 700221 after 18 hrs by broth microdilution method. Format: functional. The conditions noted are these: ATCC 700221, 18 h. The method in brief:
as §1

The subject of the next data set is Escherichia coli. Kind of data set: Antibacterial activity against Escherichia coli N4149 after 18 hrs by broth microdilution method. Conditions: N4149, 18 h. The format is functional. The method in brief:
as §1

Data set [5] relates to Staphylococcus aureus. Kind of data set: Antibacterial activity against methicillin-resistant Staphylococcus aureus ATCC 43300 after 18 hrs by broth microdilution method. The conditions noted are these: ATCC 43300, 18 h. The format is functional. The method in brief:
as §1

Data set [6] deals with Staphylococcus aureus. Kind of data set: Antibacterial activity against vancomycin-intermediate Staphylococcus aureus ATCC 700698 after 18 hrs by broth microdilution method. Format: functional. Conditions: ATCC 700698, 18 h. The method in brief:
as §1

In data set [7] the test system is Staphylococcus aureus. The data set can be described thus: Antibacterial activity against vancomycin-resistant Staphylococcus aureus ATCC 700699 after 18 hrs by broth microdilution method. The conditions noted are these: ATCC 700699, 18 h. Format: functional. The method in brief:
as §1

Data set [8] in a line: Selectivity index, ratio of CC50 for human HepG2 cells in presence of 1% FBS to MIC for Pseudomonas aeruginosa ATCC 27853. The format is toxicity. The conditions noted are these: read-out: Selectivity Index. The procedure, abridged:
(§2)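 Selectivity index is CC50 (1% FBS) divided by MIC. […] They then got compound at 300 to 0.14 µM (3-fold steps) for 24 h at 37 °C, 5% CO2. Resazurin (10 µM, 2 h) was read at ex/em 560/590 in duplicate wells. For MIC, CLSI broth microdilution was run in CaMHB with ~10^6 cfu/mL inoculum and 0–128 µM compound.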

Data set [9] is described as follows: Selectivity index, ratio of CC50 for human HepG2 cells in presence of 1% FBS to MIC for Pseudomonas aeruginosa QLD PSA 1. The conditions noted are these: read-out: Selectivity Index. Format: toxicity. The method in brief:
as §2

A short description of data set [10]: Selectivity index, ratio of CC50 for human HepG2 cells in presence of 1% FBS to MIC for Pseudomonas aeruginosa isolate 19147nm. The format is toxicity. Conditions: read-out: Selectivity Index. The procedure, abridged: as §2
A short description of data set [11]: Selectivity index, ratio of CC50 for human HepG2 cells in presence of 1% FBS to MIC for Acinetobacter baumannii isolate 246-01-C. The conditions noted are these: read-out: Selectivity Index. Format: toxicity.
Data set [12] can be described thus: Selectivity index, ratio of CC50 for human HepG2 cells in presence of 1% FBS to MIC for Acinetobacter baumannii ATCC 17978. The conditions noted are these: read-out: Selectivity Index. Format: toxicity.
Data set [13] is described as follows: Selectivity index, ratio of CC50 for human HepG2 cells in presence of 1% FBS to MIC for Acinetobacter baumannii ATCC 17978 col10. The format is toxicity. Conditions: read-out: Selectivity Index.
Data set [14] in a line: Selectivity index, ratio of CC50 for human HepG2 cells in presence of 1% FBS to MIC for Klebsiella pneumoniae isolate M320445. Conditions: read-out: Selectivity Index. Format: toxicity.
Data set [15] can be described thus: Selectivity index, ratio of CC50 for human HepG2 cells in presence of 1% FBS to MIC for Klebsiella pneumoniae isolate 224-11-C. Conditions: read-out: Selectivity Index. The format is toxicity.
Data set [16] is described as follows: Selectivity index, ratio of CC50 for human HepG2 cells in presence of 1% FBS to MIC for Escherichia coli N2381. Conditions: read-out: Selectivity Index. Format: toxicity.
A short description of data set [17]: Selectivity index, ratio of CC50 for human HepG2 cells in presence of 1% FBS to MIC for Escherichia coli N4149. Conditions: read-out: Selectivity Index. Format: toxicity.
A short description of data set [18]: Selectivity index, ratio of CC50 for human HepG2 cells in presence of 1% FBS to MIC for Escherichia coli N11281. Format: toxicity. Conditions: read-out: Selectivity Index.
A short description of data set [19]: Selectivity index, ratio of CC50 for human HepG2 cells in presence of 1% FBS to MIC for vancomycin-resistant Enterococcus faecium ATCC 700221. The format is toxicity. Conditions: read-out: Selectivity Index. The method in brief:
as §2

Data set [20] in a line: Selectivity index, ratio of CC50 for human HepG2 cells in presence of 1% FBS to MIC for vancomycin-intermediate Staphylococcus aureus ATCC 700698. The format is toxicity. Conditions: read-out: Selectivity Index. The procedure, abridged: as §2

The term MIC denotes the lowest concentration found to suppress growth. A higher MIC goes with a need for much substance.

Regarding `c1ccc2c(c1)[I+]c1c-2ccc2ccccc12`, the MIC against Pseudomonas aeruginosa [1] was found to be 4.2 µM; with Pseudomonas aeruginosa [2], 2.1 µM; in the data set on Acinetobacter baumannii, 4.2 µM; in the data set on Klebsiella pneumoniae [3], 8.4 µM; with Klebsiella pneumoniae [4], 34 µM; in the data set on Enterococcus faecium, 1.1 µM. For the same compound, the MIC against Escherichia coli came out at 34 µM; against Staphylococcus aureus [5], 2.1 µM; with Staphylococcus aureus [6], 4.2 µM; with Staphylococcus aureus [7], 4.2 µM. In addition, the selectivity ratio worked out at 0.09 in data set [8]; 0.17 in [9]; 0.34 in [10]; 0.17 in data set [11]; 0.69 in data set [12]; 1.4 in [13]. For the same compound, the selectivity ratio in data set [14] turned out to be 0.04; in data set [15], 0.02; in data set [16], 0.09; in data set [17], 0.02; in [18], 0.04; in [19], 0.69. Further, the selectivity ratio in data set [20] amounted to 0.17.
On to `Clc1ccc2c(c1)[I+]c1ccccc1-2`, for which the MIC with Pseudomonas aeruginosa [1] worked out at 2.2 µM; against Pseudomonas aeruginosa [2] it was 0.54 µM; against Acinetobacter baumannii, 2.2 µM; against Klebsiella pneumoniae [3], 8.7 µM; in the data set on Klebsiella pneumoniae [4], 17 µM; in the data set with Enterococcus faecium it was 1.1 µM. Further, the MIC was 8.7 µM against Escherichia coli, 2.2 µM with Staphylococcus aureus [5], 2.2 µM with Staphylococcus aureus [6] and 2.2 µM with Staphylococcus aureus [7]. The selectivity ratio in data set [8] was 0.13; in data set [9], 0.51; in data set [10], 2; in data set [11], 0.51; in data set [12] it was 2; in [13], less than 4.1. Also, the selectivity ratio in data set [14] was 0.13; in data set [15] it was 0.06; in data set [16], 0.13; in data set [17], 0.13; in data set [18], 0.26; in data set [19], 1. In addition, the selectivity ratio in data set [20] turned out to be 0.51.
As for `COc1cccc2c1-c1ccccc1[I+]2`, the MIC against Pseudomonas aeruginosa [1] was more than 70 µM; against Pseudomonas aeruginosa [2], 70 µM; against Acinetobacter baumannii, 70 µM; in the data set with Klebsiella pneumoniae [3], more than 70 µM; against Klebsiella pneumoniae [4], more than 70 µM; in the data set on Enterococcus faecium it was 8.7 µM. For the same compound, the minimal inhibitory concentration (MIC) in the data set with Escherichia coli is more than 70 µM; in the data set with Staphylococcus aureus [5], 35 µM; with Staphylococcus aureus [6] it was 35 µM; against Staphylococcus aureus [7] it was 35 µM. For the same compound, the selectivity ratio was more than 0.55 in [8]; more than 0.55 in [9]; 0.55 in data set [10]; 0.55 in data set [11]; 1.1 in data set [12]; 1.1 in data set [13]. Besides, the selectivity ratio is 0.55 in data set [14]; more than 0.55 in data set [15]; 0.55 in [16]; more than 0.55 in [17]; more than 0.55 in data set [18]; 4.4 in data set [19]. Besides, in data set [20], the selectivity ratio is 1.1.
Regarding `Clc1ccc2c(c1)-c1ccccc1[I+]2`, the MIC is 8.7 µM against Pseudomonas aeruginosa [1]; 2.2 µM with Pseudomonas aeruginosa [2]; 4.3 µM with Acinetobacter baumannii; 8.7 µM against Klebsiella pneumoniae [3]; 35 µM in the data set on Klebsiella pneumoniae [4]; 8.7 µM against Enterococcus faecium. Besides, the minimum inhibitory concentration (MIC) in the data set with Escherichia coli amounted to 17 µM; in the data set with Staphylococcus aureus [5], 2.2 µM; with Staphylococcus aureus [6], 4.3 µM; against Staphylococcus aureus [7] it was 4.3 µM. Besides, the selectivity ratio was 1.9 in data set [8]; 1.9 in [9]; 3.7 in data set [10]; 3.7 in [11]; 7.5 in data set [12]; 30 in [13]. Also, the selectivity ratio in data set [14] worked out at 0.47; in [15], 0.47; in data set [16] it was 0.93; in [17], 0.93; in [18], 0.93; in [19] it was 1.9. Moreover, the selectivity ratio in data set [20] amounted to 3.7.
`COc1ccc2c(c1)-c1ccccc1[I+]2`: the MIC is 70 µM in the data set on Pseudomonas aeruginosa [1]; 35 µM with Pseudomonas aeruginosa [2]; 35 µM in the data set with Acinetobacter baumannii; 70 µM in the data set with Klebsiella pneumoniae [3]; more than 70 µM against Klebsiella pneumoniae [4]; 4.4 µM against Enterococcus faecium. Also, the MIC in the data set with Escherichia coli is more than 70 µM; against Staphylococcus aureus [5] it was 18 µM; in the data set with Staphylococcus aureus [6], 35 µM; in the data set with Staphylococcus aureus [7] it was 35 µM. Besides, the selectivity ratio is more than 0.29 in data set [8]; 0.29 in data set [9]; 1.2 in data set [10]; 0.58 in data set [11]; 1.2 in data set [12]; 4.6 in [13]. The selectivity ratio in [14] was 0.29; in [15], more than 0.29; in data set [16], more than 0.29; in data set [17] it was more than 0.29; in data set [18], more than 0.29; in data set [19] it was 4.6. For the same compound, the selectivity ratio in data set [20] stood at 0.58.
For `Cc1ccc2c(c1)-c1ccccc1[I+]2`, the MIC against Pseudomonas aeruginosa [1] was 36 µM; against Pseudomonas aeruginosa [2], 9 µM; in the data set with Acinetobacter baumannii, 9 µM; in the data set with Klebsiella pneumoniae [3], 72 µM; in the data set with Klebsiella pneumoniae [4] it was more than 72 µM; with Enterococcus faecium, 4.5 µM. In addition, the minimal inhibitory concentration (MIC) is more than 72 µM against Escherichia coli, 9 µM with Staphylococcus aureus [5], 18 µM against Staphylococcus aureus [6] and 18 µM against Staphylococcus aureus [7]. In addition, the selectivity ratio is more than 0.52 in data set [8]; 1 in data set [9]; 4.2 in data set [10]; 4.2 in data set [11]; 4.2 in data set [12]; 33 in [13]. For the same compound, the selectivity ratio in data set [14] is 0.52; in data set [15] it was more than 0.52; in [16], 0.52; in data set [17], more than 0.52; in [18] it was 0.52; in data set [19] it was 8.3. In addition, the selectivity ratio in [20] was 2.2.
Consider `Fc1ccc2c(c1)[I+]c1ccccc1-2`, for which the MIC with Pseudomonas aeruginosa [1] is 8.9 µM; in the data set on Pseudomonas aeruginosa [2], 1.1 µM; in the data set on Acinetobacter baumannii, 4.5 µM; in the data set on Klebsiella pneumoniae [3], 36 µM; in the data set with Klebsiella pneumoniae [4], 72 µM; in the data set on Enterococcus faecium it was 2.2 µM. The minimal inhibitory concentration (MIC) was found to be 18 µM against Escherichia coli, 2.2 µM in the data set with Staphylococcus aureus [5], 8.9 µM against Staphylococcus aureus [6] and 8.9 µM with Staphylococcus aureus [7]. Also, the selectivity ratio in [8] was found to be 0.66; in data set [9] it was 0.66; in data set [10] it was 11; in [11] it was 2.6; in [12], 5.3; in data set [13] it was 11. Further, the selectivity ratio came out at 0.16 in data set [14]; 0.08 in data set [15]; 0.08 in data set [16]; 0.08 in data set [17]; 0.08 in [18]; 2.6 in data set [19]. For the same compound, in [20], the selectivity ratio stood at 0.66.
